Measured values reported in ChEMBL document CHEMBL4382245, “Balancing reactivity and antitumor activity: heteroarylthioacetamide derivatives as potent and time-dependent inhibitors of EGFR” (Eur J Med Chem, 2019).

Legend:
[1] = molecular target: T1, Epidermal growth factor receptor (Homo sapiens, UniProt P00533); details: A549, at 1 µM
[2] = system: Epidermal growth factor receptor (Homo sapiens), P00533 [L858R,T790M]; details: NCI-H1975, at 0.1 µM
[3] = Cysteine reactivity in pH 10 CAPS buffer assessed as half life for cysteine-compound adduct formation at 10 uM after 24 hrs in presence of 100 molar excess cysteine by LC-MS analysis
Method in brief: (§1)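 Compound at 10 µM added to freshly prepared 1 mM cysteine (1:100) in 50 mM CAPS pH 10, ionic strength 0.15 M with KCl; 37 °C; Cys-conjugate measured after 24 h by LC-MS in MRM mode. Half-life from LC-MS; conjugate peak area scaled to the 2-chloroacetamide conjugate set at 10,000.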

[4] = system: Epidermal growth factor receptor (Homo sapiens), P00533 [L858R,T790M]; details: NCI-H1975, at 1 µM
[5] = molecular target: T1, Epidermal growth factor receptor; details: A549, at 1 µM; remark: listed apart in the source
[6] = Drug uptake in human A549 cells at 1 uM after 1 hr by LC-MS analysis; assay type: ADME, cell-based; details: a549, 1 h
Method in brief: (§2)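 A549 cells plated at 1,000,000 per 25 cm2 dish, dosed after 24 h at 1 µM final (0.1% DMSO), 1 h at 37 °C. Harvested at once or 8 h after three washes with fresh medium. Ethanol extraction, LC-MS quantitation as pmol/mg protein (Bradford), converted to µM using 4 µL cell volume per mg protein. Mean ± SD, three experiments.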

[7] = molecular target: T1, Epidermal growth factor receptor; assay: Inhibition of wild type EGFR autophosphorylation in human A549 cells by Western blot analysis; assay type: cell-based
[8] = molecular target: T1, Epidermal growth factor receptor
NCI-H1975 = assay: cells; assay type: functional, cell-based; details: Homo sapiens, NCI-H1975, 72 h
[9] = Drug uptake in human A549 cells at 1 uM incubated for 1 hr followed by compound washout and measured after 8 hrs by LC-MS analysis; assay type: ADME, cell-based; details: a549, 1 h
Method in brief: as §2

[10] = Cysteine reactivity in pH 10 CAPS buffer assessed as peak area for cysteine-compound adduct formation at 10 uM after 24 hrs in presence of 100 molar excess cysteine by LC-MS analysis relative to 2-chloro-N-(4-((3-chloro-4-fluorophenyl)amino)-7-ethoxyquinazolin-6-yl)acetamide
Method in brief: as §1

A549 = assay: Ratio of drug uptake in human A549 cells at 1 uM measured after 1 hr to drug uptake in human A549 cells at 1 uM incubated for 1 hr followed by compound washout and measured after 8 hrs; assay type: ADME, cell-based; details: a549, 1 µM
Method in brief: as §2

T1 sequence (P00533 whole entry): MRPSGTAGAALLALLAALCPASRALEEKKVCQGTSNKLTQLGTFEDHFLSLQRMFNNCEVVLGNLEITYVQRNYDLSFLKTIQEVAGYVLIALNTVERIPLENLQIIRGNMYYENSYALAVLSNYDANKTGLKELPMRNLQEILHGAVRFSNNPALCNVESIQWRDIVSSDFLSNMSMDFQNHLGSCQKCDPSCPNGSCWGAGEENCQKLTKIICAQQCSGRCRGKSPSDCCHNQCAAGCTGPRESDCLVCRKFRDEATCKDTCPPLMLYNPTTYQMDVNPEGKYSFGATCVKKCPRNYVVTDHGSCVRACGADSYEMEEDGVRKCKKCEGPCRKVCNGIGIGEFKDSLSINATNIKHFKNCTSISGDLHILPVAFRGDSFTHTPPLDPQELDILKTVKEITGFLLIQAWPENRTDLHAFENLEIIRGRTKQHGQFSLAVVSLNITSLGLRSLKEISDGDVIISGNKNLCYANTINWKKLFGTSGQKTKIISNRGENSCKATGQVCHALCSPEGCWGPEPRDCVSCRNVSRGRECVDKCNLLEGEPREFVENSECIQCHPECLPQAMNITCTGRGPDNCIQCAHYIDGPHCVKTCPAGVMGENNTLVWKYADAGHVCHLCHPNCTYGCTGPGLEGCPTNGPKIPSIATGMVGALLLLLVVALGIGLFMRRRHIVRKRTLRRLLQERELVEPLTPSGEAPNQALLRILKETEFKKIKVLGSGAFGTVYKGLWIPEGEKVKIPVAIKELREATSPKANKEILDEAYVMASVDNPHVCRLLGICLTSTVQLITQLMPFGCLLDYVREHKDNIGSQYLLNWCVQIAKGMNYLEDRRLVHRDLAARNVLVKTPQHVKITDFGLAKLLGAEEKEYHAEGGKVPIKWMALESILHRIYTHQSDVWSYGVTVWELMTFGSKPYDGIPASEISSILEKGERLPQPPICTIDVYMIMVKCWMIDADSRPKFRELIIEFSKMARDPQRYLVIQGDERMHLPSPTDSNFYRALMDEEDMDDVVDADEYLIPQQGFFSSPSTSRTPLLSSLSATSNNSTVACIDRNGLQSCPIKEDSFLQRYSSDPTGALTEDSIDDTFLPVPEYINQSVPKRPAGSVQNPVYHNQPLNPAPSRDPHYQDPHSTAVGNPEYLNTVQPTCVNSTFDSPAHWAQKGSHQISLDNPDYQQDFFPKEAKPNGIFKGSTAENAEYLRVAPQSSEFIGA
Chain of Epidermal growth factor receptor (Homo sapiens), P00533 [L858R,T790M] (P00533 whole entry T790M/L858R, looked up): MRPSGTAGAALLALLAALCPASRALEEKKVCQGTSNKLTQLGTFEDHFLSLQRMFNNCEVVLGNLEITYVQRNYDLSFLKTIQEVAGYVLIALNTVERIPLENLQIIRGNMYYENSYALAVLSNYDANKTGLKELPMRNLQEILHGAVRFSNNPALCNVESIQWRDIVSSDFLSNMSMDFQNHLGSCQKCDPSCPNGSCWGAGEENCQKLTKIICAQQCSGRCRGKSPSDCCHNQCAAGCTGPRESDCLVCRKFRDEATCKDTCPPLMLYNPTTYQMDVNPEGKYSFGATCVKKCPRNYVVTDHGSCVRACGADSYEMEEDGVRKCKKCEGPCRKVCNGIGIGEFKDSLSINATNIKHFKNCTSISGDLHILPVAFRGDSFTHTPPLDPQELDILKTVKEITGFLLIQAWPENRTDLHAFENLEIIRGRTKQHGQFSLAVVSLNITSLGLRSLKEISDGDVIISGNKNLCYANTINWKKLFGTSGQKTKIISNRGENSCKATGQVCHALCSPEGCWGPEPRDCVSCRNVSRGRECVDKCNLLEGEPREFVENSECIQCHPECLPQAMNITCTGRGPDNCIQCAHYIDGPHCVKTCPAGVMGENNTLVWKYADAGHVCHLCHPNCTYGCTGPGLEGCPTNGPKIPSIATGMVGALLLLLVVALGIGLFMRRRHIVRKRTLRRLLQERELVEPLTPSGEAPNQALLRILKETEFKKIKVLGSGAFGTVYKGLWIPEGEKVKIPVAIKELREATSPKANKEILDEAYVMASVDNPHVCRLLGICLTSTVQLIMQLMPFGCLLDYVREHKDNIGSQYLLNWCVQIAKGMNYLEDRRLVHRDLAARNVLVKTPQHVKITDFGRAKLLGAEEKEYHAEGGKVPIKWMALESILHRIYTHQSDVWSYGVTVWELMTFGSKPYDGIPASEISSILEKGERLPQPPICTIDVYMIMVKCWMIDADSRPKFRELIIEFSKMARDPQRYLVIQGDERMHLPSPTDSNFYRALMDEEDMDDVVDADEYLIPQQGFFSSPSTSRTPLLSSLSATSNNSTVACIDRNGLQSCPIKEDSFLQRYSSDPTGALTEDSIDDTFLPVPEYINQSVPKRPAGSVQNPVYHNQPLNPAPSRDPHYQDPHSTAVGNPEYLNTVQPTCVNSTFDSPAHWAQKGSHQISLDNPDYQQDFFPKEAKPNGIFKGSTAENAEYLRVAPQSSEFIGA

inhibition [1] [%]	inhibition [2] [%]	T1/2 [3] [h]	inhibition [4] [%]	inhibition [5] [%]	Drug uptake [6] [µM]	IC50 [7] [nM]	IC50 [8] [nM]	IC50 (NCI-H1975) [nM]	Drug uptake [9] [µM]	Activity [10] [a.u.]	Ratio (A549)	SMILES
75	27	23.3	68	97	5.8	34	0.52	3400	< 0.05	0.64	–	CCOc1cc2ncnc(Nc3ccc(F)c(Cl)c3)c2cc1NC(=O)COC(C)=O
77	0	> 24	0	90	132	27	0.34	> 10000	1.1	–	120	CCOc1cc2ncnc(Nc3ccc(F)c(Cl)c3)c2cc1NC(=O)CO

Second part, the molecule before the results:

SMILES	inhibition [1] [%]	inhibition [2] [%]	T1/2 [3] [h]	inhibition [4] [%]	inhibition [5] [%]	Drug uptake [6] [µM]	IC50 [7] [nM]	IC50 [8] [nM]	IC50 (NCI-H1975) [nM]	Drug uptake [9] [µM]	Activity [10] [a.u.]	Ratio (A549)
COc1cc2ncnc(Nc3ccc(F)c(Cl)c3)c2cc1OCCCN1CCOCC1 [GEFITINIB]	–	–	–	–	–	271	–	–	–	2.4	–	–
CCOc1cc2ncnc(Nc3ccc(F)c(Cl)c3)c2cc1NC(=O)COC(=O)c1ccccc1	89	0.5	> 24	43	88	–	25	–	8300	–	11	–
CCOc1cc2ncnc(Nc3ccc(F)c(Cl)c3)c2cc1NC(=O)COC(=O)c1c(C)cccc1C	97	20	> 24	16	97	–	44	–	6100	–	5	–
